{"source": "ChEMBL document CHEMBL1148893", "about": "“Nodulisporic acids D-F: structure, biological activities, and biogenetic relationships” (J Nat Prod, 2004)", "key": {"[1]": {"experiment": "Displacement of [35S]nodulisporic amide from Glutamate gated chloride channel alpha subunit/GABA gated chloride channel subunit Rdl in Drosophila melanogaster head membrane", "in_short": "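Competition binding against [35S]nodulisporic amide (10 pM ligand) on Drosophila melanogaster head membranes. Compounds prepared as 20 mM DMSO stocks, tested from 10 µM down to 10 pM (0.1 pM for potent ones) in 0.5 log steps, in triplicate. Each compound assayed at least twice; IC50 reported as geometric mean. Where label recovery increased, the highest concentration without \"precipitation\" is reported instead.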"}, "[2]": {"system": "Ctenocephalides felis", "experiment": "Insecticidal activity against Ctenocephalides felis by artificial membrane feeding assay", "type": "functional", "in_short": "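Ex-vivo artificial membrane feeding assay, 20-25 cat fleas per titration level; compounds dissolved or suspended in bovine blood fed to fleas. LD90 taken as the concentration killing >90% of fleas.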"}}, "data": [{"smiles": "C=C(C)[C@H]1Cc2c3c(cc4c5c(n1c24)[C@@]1(C)[C@@H](CC[C@H]2[C@](C)(/C=C/C=C(\\C)C(=O)OC)[C@@H](O)CC[C@@]21C)C5)C1=CC(C)(C)OC(C)(C)[C@H]1[C@@H]3O", "values": [{"measurement": "IC50", "setting": "[1]", "result": 2.6, "unit": "nM"}, {"measurement": "LD90", "setting": "[2]", "result": 147.1, "unit": "µM"}]}, {"smiles": "C=C(C)[C@H]1C(=O)c2c3c(cc4c5c(n1c24)[C@@]1(C)[C@@H](CC[C@H]2[C@](C)(/C=C/C=C(\\C)C(=O)OC)[C@@H](O)CC[C@@]21C)C5)C1=CC(C)(C)OC(C)(C)[C@H]1[C@@H]3O", "values": [{"measurement": "IC50", "setting": "[1]", "result": 0.43, "unit": "nM"}, {"measurement": "LD90", "setting": "[2]", "result": 14.4, "unit": "µM"}]}, {"smiles": "CC(C)=CCc1c2c(cc3c4c([nH]c13)[C@@]1(C)[C@@H](CC[C@H]3[C@](C)(CC/C=C(\\C)C(=O)O)[C@@H](O)CC[C@@]31C)C4)C1=CC(C)(C)OC(C)(C)C1=C2", "values": [{"measurement": "IC50", "setting": "[1]", "result": "> 100", "unit": "nM"}, {"measurement": "LD90", "setting": "[2]", "result": 15.3, "unit": "µM"}]}, {"smiles": "CC(C)=CCc1cc2[nH]c3c(c2cc1CC=C(C)C)C[C@@H]1CC[C@H]2[C@](C)(CC/C=C(\\C)C(=O)O)[C@@H](O)CC[C@]2(C)[C@@]31C", "values": [{"measurement": "IC50", "setting": "[1]", "result": 2140, "unit": "nM"}]}, {"smiles": "COC(=O)/C(C)=C/CC[C@]1(C)[C@@H](O)CC[C@@]2(C)[C@H]1CC[C@H]1Cc3c([nH]c4cc(CC=C(C)C)c(CC=C(C)C)cc34)[C@@]12C", "values": [{"measurement": "IC50", "setting": "[1]", "result": "> 100", "unit": "nM"}]}, {"smiles": "C=C(C)[C@H]1C(=O)c2c3c(cc4c5c(n1c24)[C@@]1(C)[C@@H](CC[C@H]2[C@](C)(CC/C=C(\\C)C(=O)O)[C@@H](O)CC[C@@]21C)C5)C1=CC(C)(C)OC(C)(C)C1=C3", "values": [{"measurement": "IC50", "setting": "[1]", "result": 23, "unit": "nM"}, {"measurement": "LD90", "setting": "[2]", "result": ">15.1", "unit": "µM"}]}, {"smiles": "C=C(C)[C@H]1C(=O)c2c3c(cc4c5c(n1c24)[C@@]1(C)C(CC[C@H]2[C@](C)(/C=C/C=C(\\C)C(=O)O)[C@@H](O)CC[C@@]21C)C5)C1=CC(C)(C)OC(C)(C)C1[C@@H]3O", "note": "(stereo not given in full) [NOD ACID A]", "values": [{"measurement": "IC50", "setting": "[1]", "result": 0.27, "unit": "nM"}, {"measurement": "LD90", "setting": "[2]", "result": 1.5, "unit": "µM"}]}, {"smiles": "C=C(C)[C@H]1C(=O)c2c3c(cc4c5c(n1c24)[C@@]1(C)[C@@H](CC[C@@H]2[C@]1(C)CC[C@]1(O)O[C@H](/C=C(\\C)C(=O)O)C[C@@]21C)C5)C1=CC(C)(C)OC(C)(C)[C@H]1[C@@H]3O", "note": "[NODULISPORIC ACID A1]", "values": [{"measurement": "IC50", "setting": "[1]", "result": 10.5, "unit": "nM"}, {"measurement": "LD90", "setting": "[2]", "result": 7.3, "unit": "µM"}]}, {"smiles": "C=C(C)[C@H]1C(=O)c2c3c(cc4c5c(n1c24)[C@@]1(C)[C@@H](CC[C@H]2[C@](C)(CC/C=C(\\C)C(=O)O)[C@@H](O)CC[C@@]21C)C5)C1=CC(C)(C)OC(C)(C)[C@H]1[C@@H]3O", "note": "[NODULISPORIC ACID A4]", "values": [{"measurement": "IC50", "setting": "[1]", "result": 2.4, "unit": "nM"}, {"measurement": "LD90", "setting": "[2]", "result": 14.7, "unit": "µM"}]}, {"smiles": "C=C(C)[C@H]1C(=O)c2c3c(cc4c5c(n1c24)[C@@]1(C)[C@@H](CC[C@@H]2[C@]1(C)CC[C@]1(O)O[C@H]([C@H](O)[C@H](C)C(=O)O)C[C@@]21C)C5)C1=CC(C)(C)OC(C)(C)[C@H]1[C@@H]3O", "note": "[NODULISPORIC ACID A12]", "values": [{"measurement": "IC50", "setting": "[1]", "result": 70, "unit": "nM"}, {"measurement": "LD90", "setting": "[2]", "result": 14, "unit": "µM"}]}, {"smiles": "C=C(C)[C@H]1Cc2c3c(cc4c5c(n1c24)[C@@]1(C)[C@@H](CC[C@@H]2[C@]1(C)CC[C@]1(O)O[C@H](/C=C(\\C)C(=O)O)C[C@@]21C)C5)C1=CC(C)(C)OC(C)(C)[C@H]1[C@@H]3O", "note": "[NODULISPORIC ACID B1]", "values": [{"measurement": "IC50", "setting": "[1]", "result": 121, "unit": "nM"}, {"measurement": "LD90", "setting": "[2]", "result": ">147.7", "unit": "µM"}]}, {"smiles": "C=C(C)[C@H]1Cc2c3c(cc4c5c(n1c24)[C@@]1(C)[C@@H](CC[C@@H]2[C@]1(C)CC[C@]1(O)O[C@H]([C@H](O)[C@H](C)C(=O)O)C[C@@]21C)C5)C1=CC(C)(C)OC(C)(C)[C@H]1[C@@H]3O", "note": "[NODULISPORIC ACID B2]", "values": [{"measurement": "IC50", "setting": "[1]", "result": 101, "unit": "nM"}, {"measurement": "LD90", "setting": "[2]", "result": ">142.9", "unit": "µM"}]}, {"smiles": "CC(C)=CCc1c2c(cc3c4c([nH]c13)[C@@]1(C)[C@@H](CC[C@@H]3[C@]1(C)CC[C@]1(O)O[C@H](/C=C(\\C)C(=O)O)C[C@@]31C)C4)C1=CC(C)(C)OC(C)(C)[C@H]1[C@@H]2O", "note": "[NODULISPORIC ACID C1]", "values": [{"measurement": "IC50", "setting": "[1]", "result": 52.3, "unit": "nM"}, {"measurement": "LD90", "setting": "[2]", "result": ">146.2", "unit": "µM"}]}, {"smiles": "CC(C)=CCc1c2c(cc3c4c([nH]c13)[C@@]1(C)[C@@H](CC[C@@H]3[C@]1(C)CC[C@]1(O)O[C@H]([C@H](O)[C@H](C)C(=O)O)C[C@@]31C)C4)C1=CC(C)(C)OC(C)(C)[C@H]1[C@@H]2O", "note": "[NODULISPORIC ACID C2]", "values": [{"measurement": "IC50", "setting": "[1]", "result": 71.5, "unit": "nM"}, {"measurement": "LD90", "setting": "[2]", "result": ">142.5", "unit": "µM"}]}, {"smiles": "CC(C)=CCc1c2c(cc3c4c([nH]c13)[C@@]1(C)[C@@H](CC[C@H]3[C@](C)(/C=C/C=C(\\C)C(=O)O)[C@@H](O)CC[C@@]31C)C4)C1=CC(C)(C)OC(C)(C)[C@H]1[C@@H]2O", "note": "[NODULISPORIC ACID C]", "values": [{"measurement": "IC50", "setting": "[1]", "result": 5.2, "unit": "nM"}, {"measurement": "LD90", "setting": "[2]", "result": 15, "unit": "µM"}]}, {"smiles": "COC(=O)/C(C)=C/[C@@H]1C[C@@]2(C)[C@@H]3CC[C@H]4Cc5c([nH]c6cc7c(cc56)C5=CC(C)(C)OC(C)(C)[C@H]5C7)[C@]4(C)[C@@]3(C)CC[C@]2(O)O1", "note": "[NODULISPORIC ACID D1 METHYL ESTER]", "values": [{"measurement": "IC50", "setting": "[1]", "result": "> 100", "unit": "nM"}]}, {"smiles": "C/C(=C\\[C@@H]1C[C@@]2(C)[C@@H]3CC[C@H]4Cc5c([nH]c6cc7c(cc56)C5=CC(C)(C)OC(C)(C)[C@H]5C7)[C@]4(C)[C@@]3(C)CC[C@]2(O)O1)C(=O)O", "note": "[NODULISPORIC ACID D1]", "values": [{"measurement": "IC50", "setting": "[1]", "result": "> 10000", "unit": "nM"}]}, {"smiles": "COC(=O)[C@@H](C)[C@@H](O)[C@@H]1C[C@@]2(C)[C@@H]3CC[C@H]4Cc5c([nH]c6cc7c(cc56)C5=CC(C)(C)OC(C)(C)[C@H]5C7)[C@]4(C)[C@@]3(C)CC[C@]2(O)O1", "note": "[NODULISPORIC ACID D2 METHYL ESTER]", "values": [{"measurement": "IC50", "setting": "[1]", "result": "> 10000", "unit": "nM"}]}, {"smiles": "C[C@H](C(=O)O)[C@@H](O)[C@@H]1C[C@@]2(C)[C@@H]3CC[C@H]4Cc5c([nH]c6cc7c(cc56)C5=CC(C)(C)OC(C)(C)[C@H]5C7)[C@]4(C)[C@@]3(C)CC[C@]2(O)O1", "note": "[NODULISPORIC ACID D2]", "values": [{"measurement": "IC50", "setting": "[1]", "result": 22.1, "unit": "nM"}]}, {"smiles": "C/C(=C\\C=C\\[C@]1(C)C(=O)CC[C@@]2(C)[C@H]1CC[C@H]1Cc3c([nH]c4cc5c(cc34)C3=CC(C)(C)OC(C)(C)[C@H]3C5)[C@@]12C)C(=O)O", "note": "[NODULISPORIC ACID D3]", "values": [{"measurement": "IC50", "setting": "[1]", "result": "> 1000", "unit": "nM"}]}, {"smiles": "COC(=O)/C(C)=C/C=C/[C@]1(C)[C@@H](O)CC[C@@]2(C)[C@H]1CC[C@H]1Cc3c([nH]c4cc5c(cc34)C3=CC(C)(C)OC(C)(C)[C@H]3C5)[C@@]12C", "note": "[NODULISPORIC ACID D METHYL ESTER]", "values": [{"measurement": "IC50", "setting": "[1]", "result": "> 100", "unit": "nM"}]}, {"smiles": "C/C(=C\\CC[C@]1(C)[C@@H](O)CC[C@@]2(C)[C@H]1CC[C@H]1Cc3c([nH]c4ccccc34)[C@@]12C)C(=O)O", "note": "[NODULISPORIC ACID F]", "values": [{"measurement": "IC50", "setting": "[1]", "result": "> 10000", "unit": "nM"}, {"measurement": "LD90", "setting": "[2]", "result": 45.9, "unit": "µM"}]}, {"smiles": "C=C(C)[C@H]1Cc2c3c(cc4c5c(n1c24)[C@@]1(C)[C@@H](CC[C@H]2[C@](C)(/C=C/C=C(\\C)C(=O)O)[C@@H](O)CC[C@@]21C)C5)C1=CC(C)(C)OC(C)(C)[C@H]1[C@@H]3O", "note": "[NODULISPORIC ACIDS B]", "values": [{"measurement": "IC50", "setting": "[1]", "result": 17.4, "unit": "nM"}, {"measurement": "LD90", "setting": "[2]", "result": 150, "unit": "µM"}]}, {"smiles": "C/C(=C\\C=C\\[C@]1(C)[C@@H](O)CC[C@@]2(C)[C@H]1CC[C@H]1Cc3c([nH]c4cc5c(cc34)C3=CC(C)(C)OC(C)(C)[C@H]3C5)[C@@]12C)C(=O)O", "note": "[NODULISPORIC ACID]", "values": [{"measurement": "IC50", "setting": "[1]", "result": "> 1000", "unit": "nM"}, {"measurement": "LD90", "setting": "[2]", "result": 92.6, "unit": "µM"}]}]}
